# Measurements as given in ChEMBL document CHEMBL5523688, “Selective targeting of human TET1 by cyclic peptide inhibitors: Insights from biochemical profiling” (Bioorg Med Chem, 2024).
# Assays:
# [1] = molecular target: T1, Methylcytosine dioxygenase TET1 (Homo sapiens, UniProt Q8NFU7); test: (§1) Inhibition of N-terminal 3xFlag-tagged recombinant human TET1 catalytic domain (E1418 to V2136 residues) expressed in baculovirus infected Sf9 cells using 5-methylcytosine as substrate assessed as change in pIC50 preincubated for 10 mins followed by substrate and DNA-cofactor addition measured after 30 mins by Alphascreen assay; settings: time 40.0 min
# Summary of the method: (§2)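 TET1 catalytic domain (E1418–V2136, Sf9 baculovirus) at 2 nM was preincubated 10 min with inhibitor (1% DMSO) in HEPES 50 mM pH 7.3, 150 mM NaCl, 0.1% BSA, 0.01% Tween-20. Reaction was started with ascorbate 200 µM, Fe(II) 20 µM, 2OG 20 µM and 5mC ssDNA 10 nM, run 30 min, then EDTA-quenched. Anti-5hmC antibody with AlphaScreen beads, 45–60 min, luminescence read. Three independent replicates.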
# [2] = molecular target: T2, Methylcytosine dioxygenase TET3 (Homo sapiens, UniProt O43151); test: as §1, with “of” for “of N-terminal 3xFlag-tagged”, “TET3” for “TET1”, “(E824” for “(E1418”, “I1795” for “V2136”, “10” for “30”; settings: time 20.0 min
# [3] = molecular target: T3, Methylcytosine dioxygenase TET2 (Homo sapiens, UniProt Q6N021); test: (§3) Inhibition of N-terminal His-tagged recombinant human TET2 catalytic domain LCIdel mutant (D1129 to G1936 residues with Y1481 to N1843 replaced by 3 x GGGGS linker) expressed in Escherichia coli BL21 (DE3) using 5-methylcytosine as substrate preincubated for 10 mins followed by substrate and DNA-cofactor addition measured after 10 mins by Alphascreen assay
# [4] = molecular target: T1, Methylcytosine dioxygenase TET1; test: as §1, with “substrate” for “substrate assessed as change in pIC50”; settings: read-out: pIC50 (converted); summary of the method: as §2
# [5] = tested on: Methylcytosine dioxygenase TET2 (Homo sapiens), Q6N021 [UNDEFINED MUTATION]; settings: time 20.0 min
# [6] = molecular target: T2, Methylcytosine dioxygenase TET3; test: Inhibition of recombinant human TET3 catalytic domain (E824 to I1795 residues) expressed in baculovirus infected Sf9 cells using 5-methylcytosine as substrate preincubated for 10 mins followed by substrate and DNA-cofactor addition measured after 10 mins by Alphascreen assay; settings: read-out: pIC50 (converted)
# [7] = molecular target: T3, Methylcytosine dioxygenase TET2; test: as §3, with “after 12” for “after 10”, “by SPE-MS analysis” for “by Alphascreen assay”
# [8] = molecular target: Methylcytosine dioxygenase TET1 (Mus musculus, UniProt Q3URK3); test: Inhibition of recombinant mouse TET1 catalytic domain (E1367 to V2039 residues) expressed in baculovirus expression system using 5-methylcytosine as substrate preincubated for 10 mins followed by substrate and DNA-cofactor addition measured after 9 mins by Alphascreen assay
# Summary of the method: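 Murine Tet1 catalytic domain (E1367–V2039, High Five baculovirus) at 2 nM was preincubated 10 min with inhibitor (1% DMSO) in HEPES 50 mM pH 7.3, NaCl 150 mM, BSA 0.1%, Tween-20 0.01%. Ascorbate 200 µM, Fe(II) 20 µM, 2OG 20 µM and 5mC ssDNA 10 nM were added; reaction ran 9 min, then EDTA-quenched. AlphaScreen anti-5hmC detection by luminescence.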
# Chain of Methylcytosine dioxygenase TET1 (Mus musculus, UniProt Q3URK3) (Q3URK3 whole entry, the tested form may be a part): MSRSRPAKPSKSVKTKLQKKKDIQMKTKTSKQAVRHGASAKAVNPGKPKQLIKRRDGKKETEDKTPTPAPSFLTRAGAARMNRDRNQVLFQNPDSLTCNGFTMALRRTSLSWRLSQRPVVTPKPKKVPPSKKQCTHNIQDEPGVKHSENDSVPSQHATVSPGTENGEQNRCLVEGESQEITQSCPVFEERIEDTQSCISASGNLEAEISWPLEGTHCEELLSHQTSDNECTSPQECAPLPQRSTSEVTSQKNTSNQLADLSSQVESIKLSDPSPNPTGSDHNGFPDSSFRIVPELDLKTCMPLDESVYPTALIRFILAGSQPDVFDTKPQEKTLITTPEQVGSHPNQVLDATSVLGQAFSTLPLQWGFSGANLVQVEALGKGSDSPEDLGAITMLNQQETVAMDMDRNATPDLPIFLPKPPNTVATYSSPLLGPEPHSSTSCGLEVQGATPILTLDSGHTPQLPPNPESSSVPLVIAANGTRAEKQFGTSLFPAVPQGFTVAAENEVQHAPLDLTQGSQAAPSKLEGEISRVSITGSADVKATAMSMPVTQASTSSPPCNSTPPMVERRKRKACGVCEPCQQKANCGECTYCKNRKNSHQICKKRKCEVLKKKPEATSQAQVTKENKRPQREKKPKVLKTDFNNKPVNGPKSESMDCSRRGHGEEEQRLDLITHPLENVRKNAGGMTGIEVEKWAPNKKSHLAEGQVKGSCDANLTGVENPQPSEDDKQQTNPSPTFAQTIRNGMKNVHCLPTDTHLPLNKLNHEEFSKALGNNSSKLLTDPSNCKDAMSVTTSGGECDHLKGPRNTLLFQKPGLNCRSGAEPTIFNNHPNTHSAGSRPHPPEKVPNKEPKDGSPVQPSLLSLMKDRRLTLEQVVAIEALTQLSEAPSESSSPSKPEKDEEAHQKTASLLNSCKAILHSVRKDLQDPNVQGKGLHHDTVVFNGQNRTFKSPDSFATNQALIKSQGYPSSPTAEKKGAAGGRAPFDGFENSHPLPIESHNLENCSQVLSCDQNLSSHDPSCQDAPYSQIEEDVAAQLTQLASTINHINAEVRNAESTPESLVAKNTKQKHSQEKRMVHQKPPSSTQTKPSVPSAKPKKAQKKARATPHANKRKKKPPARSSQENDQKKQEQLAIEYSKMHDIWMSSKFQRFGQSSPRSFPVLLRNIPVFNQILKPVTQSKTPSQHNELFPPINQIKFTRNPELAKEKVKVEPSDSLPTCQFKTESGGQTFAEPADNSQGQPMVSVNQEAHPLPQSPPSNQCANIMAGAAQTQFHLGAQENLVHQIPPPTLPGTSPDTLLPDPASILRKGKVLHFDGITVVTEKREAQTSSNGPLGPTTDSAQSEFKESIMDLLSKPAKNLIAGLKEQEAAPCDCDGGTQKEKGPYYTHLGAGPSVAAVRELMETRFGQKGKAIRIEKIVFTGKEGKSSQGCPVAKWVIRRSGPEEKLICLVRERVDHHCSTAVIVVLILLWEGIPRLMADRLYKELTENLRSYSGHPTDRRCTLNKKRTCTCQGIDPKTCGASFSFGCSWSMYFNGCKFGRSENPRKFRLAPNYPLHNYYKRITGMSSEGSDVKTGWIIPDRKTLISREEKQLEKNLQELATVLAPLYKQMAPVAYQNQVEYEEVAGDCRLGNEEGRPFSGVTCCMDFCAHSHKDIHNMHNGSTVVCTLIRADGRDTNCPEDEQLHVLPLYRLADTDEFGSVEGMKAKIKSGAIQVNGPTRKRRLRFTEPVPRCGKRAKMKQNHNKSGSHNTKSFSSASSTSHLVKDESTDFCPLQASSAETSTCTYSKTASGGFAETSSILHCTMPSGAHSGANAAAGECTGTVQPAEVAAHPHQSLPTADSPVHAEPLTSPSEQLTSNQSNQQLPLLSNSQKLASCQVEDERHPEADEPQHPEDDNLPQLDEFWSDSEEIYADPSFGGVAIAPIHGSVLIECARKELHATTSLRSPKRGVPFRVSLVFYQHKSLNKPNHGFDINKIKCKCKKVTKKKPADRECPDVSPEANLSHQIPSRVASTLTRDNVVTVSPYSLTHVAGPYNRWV
SMILES,deltapIC50 [1],deltapIC50 [2],IC50 [4],deltapIC50 [5],IC50 [6],IC50 [8],pIC50 [3],pIC50 [7]
CC[C@H](C)[C@@H]1NC(=O)[C@H](CC(C)C)NC(=O)[C@@H](Cc2ccc(O)cc2)NC(=O)CSC[C@@H](C(N)=O)NC(=O)[C@H](CO)NC(=O)[C@H](Cc2c[nH]cn2)NC(=O)[C@H](CCC(=O)O)NC(=O)[C@H](Cc2c[nH]c3ccccc23)NC(=O)[C@H](Cc2c[nH]c3ccccc23)NC(=O)[C@H]([C@@H](C)O)NC(=O)[C@H](Cc2ccc(O)cc2)NC(=O)[C@H](C)NC(=O)[C@H](C)NC(=O)[C@H](Cc2ccc(O)cc2)NC1=O,-0.52,-0.48,1.1 µM,-0.07,16.2 µM,–,4.63,–
CC[C@H](C)[C@@H]1NC(=O)[C@H](CC(C)C)NC(=O)[C@@H](Cc2ccc(O)cc2)NC(=O)CSC[C@@H](C(N)=O)NC(=O)[C@H](CO)NC(=O)[C@H](Cc2c[nH]cn2)NC(=O)[C@H](CCC(=O)O)NC(=O)[C@H](C)NC(=O)[C@H](Cc2c[nH]c3ccccc23)NC(=O)[C@H]([C@@H](C)O)NC(=O)[C@H](Cc2ccc(O)cc2)NC(=O)[C@H](Cc2ccc(O)cc2)NC(=O)[C@H](C)NC(=O)[C@H](Cc2ccc(O)cc2)NC1=O,-1.63,-0.46,13.8 µM,< -0.7,15.1 µM,–,< 4,–
CC[C@H](C)[C@@H]1NC(=O)[C@H](CC(C)C)NC(=O)[C@@H](Cc2ccc(O)cc2)NC(=O)CSC[C@@H](C(N)=O)NC(=O)[C@H](CO)NC(=O)[C@H](C)NC(=O)[C@H](CCC(=O)O)NC(=O)[C@H](Cc2c[nH]c3ccccc23)NC(=O)[C@H](Cc2c[nH]c3ccccc23)NC(=O)[C@H]([C@@H](C)O)NC(=O)[C@H](Cc2ccc(O)cc2)NC(=O)[C@H](Cc2ccc(O)cc2)NC(=O)[C@H](C)NC(=O)[C@H](Cc2ccc(O)cc2)NC1=O,0.23,0.24,0.195 µM,0.23,3.09 µM,–,4.93,–
CC[C@H](C)[C@@H]1NC(=O)[C@H](CC(C)C)NC(=O)[C@@H](Cc2ccc(O)cc2)NC(=O)CSC[C@@H](C(N)=O)NC(=O)[C@H](CO)NC(=O)[C@H](Cc2c[nH]cn2)NC(=O)[C@H](CCC(=O)O)NC(=O)[C@H](Cc2c[nH]c3ccccc23)NC(=O)[C@H](C)NC(=O)[C@H]([C@@H](C)O)NC(=O)[C@H](Cc2ccc(O)cc2)NC(=O)[C@H](Cc2ccc(O)cc2)NC(=O)[C@H](C)NC(=O)[C@H](Cc2ccc(O)cc2)NC1=O,-1.32,-0.59,6.92 µM,-0.36,20.4 µM,–,4.34,–
C[C@@H]1NC(=O)[C@H](Cc2ccccc2)NC(=O)[C@H](Cc2ccc(O)cc2)NC(=O)[C@H](Cc2ccc(O)cc2)NC(=O)[C@H](CCCNC(=N)N)NC(=O)[C@@H](Cc2ccc(O)cc2)NC(=O)CSC[C@@H](C(N)=O)NC(=O)[C@H](C)NC(=O)[C@H](Cc2c[nH]c3ccccc23)NC(=O)[C@H](Cc2c[nH]c3ccccc23)NC(=O)[C@H]([C@@H](C)O)NC(=O)[C@H](Cc2ccc(O)cc2)NC1=O,–,–,0.468 µM,-0.5,2.75 µM,3.63 µM,5.52,~ 5
CC(C)[C@@H]1NC(=O)[C@@H]2CCCN2C(=O)[C@H](C)NC(=O)[C@@H](Cc2ccc(O)cc2)NC(=O)CSC[C@@H](C(N)=O)NC(=O)[C@H](Cc2c[nH]c3ccccc23)NC(=O)[C@H](Cc2c[nH]c3ccccc23)NC(=O)[C@H]([C@@H](C)O)NC(=O)[C@H](Cc2ccc(O)cc2)NC(=O)[C@H](CC(N)=O)NC(=O)[C@H](Cc2c[nH]c3ccccc23)NC(=O)[C@H](Cc2ccc(O)cc2)NC1=O,–,–,1.86 µM,1.49,46.8 µM,55 µM,4.17,5.66
CC[C@H](C)[C@@H]1NC(=O)[C@H](Cc2ccccc2)NC(=O)[C@H](Cc2ccc(O)cc2)NC(=O)[C@H](CC(C)C)NC(=O)[C@H](CCCNC(=N)N)NC(=O)[C@H](C)NC(=O)[C@H](Cc2c[nH]c3ccccc23)NC(=O)[C@H](Cc2c[nH]c3ccccc23)NC(=O)[C@@H]2CCCN2C(=O)[C@H](C(C)C)NC(=O)[C@H](Cc2ccc(O)cc2)NC(=O)[C@@H](Cc2ccccc2)NC(=O)[C@H](CCCCN)NC(=O)[C@@H](Cc2ccc(O)cc2)NC(=O)CSC[C@H](C(N)=O)NC(=O)CNC1=O,–,–,0.24 µM,-0.43,1.02 µM,1.1 µM,5.95,5.52
CC[C@H](C)[C@@H]1NC(=O)[C@H]([C@@H](C)CC)NC(=O)[C@@H](Cc2c[nH]c3ccccc23)NC(=O)CSC[C@@H](C(N)=O)NC(=O)[C@H](CCCNC(=N)N)NC(=O)[C@H](Cc2c[nH]c3ccccc23)NC(=O)[C@H](Cc2c[nH]c3ccccc23)NC(=O)[C@H]([C@@H](C)O)NC(=O)[C@H](Cc2ccc(O)cc2)NC(=O)[C@H](CC(N)=O)NC(=O)[C@H](Cc2c[nH]cn2)NC(=O)[C@H](Cc2ccc(O)cc2)NC1=O,–,–,0.363 µM,-0.54,0.631 µM,0.933 µM,6.08,5.54

# The next lines start with results.
deltapIC50 [1],deltapIC50 [2],IC50 [4],deltapIC50 [5],IC50 [6],IC50 [8],SMILES,pIC50 [3],pIC50 [7]
–,–,0.776 µM,-0.34,0.501 µM,1.35 µM,CC[C@H](C)[C@@H]1NC(=O)[C@H](CCC(N)=O)NC(=O)[C@H](Cc2c[nH]cn2)NC(=O)[C@H](Cc2ccc(O)cc2)NC(=O)[C@H]([C@@H](C)O)NC(=O)[C@H](CCCCN)NC(=O)[C@H](C(C)C)NC(=O)[C@H](CCCNC(=N)N)NC(=O)[C@H](Cc2ccc(O)cc2)NC(=O)[C@@H](Cc2ccc(O)cc2)NC(=O)CSC[C@@H](C(N)=O)NC(=O)[C@H](CO)NC(=O)[C@H](C(C)C)NC(=O)[C@H](Cc2ccc(O)cc2)NC(=O)[C@H](C(C)C)NC(=O)[C@H](Cc2ccc(O)cc2)NC(=O)[C@H]([C@@H](C)O)NC1=O,5.89,5.55
–,–,1.35 µM,0.39,6.03 µM,8.71 µM,CC[C@H](C)[C@@H]1NC(=O)[C@H](CCC(N)=O)NC(=O)[C@H](Cc2ccc(O)cc2)NC(=O)[C@H](Cc2ccc(O)cc2)NC(=O)[C@H]([C@@H](C)O)NC(=O)[C@H](CCCCN)NC(=O)[C@H](C(C)C)NC(=O)[C@H](CCCNC(=N)N)NC(=O)[C@H](Cc2ccc(O)cc2)NC(=O)[C@@H](Cc2ccc(O)cc2)NC(=O)CSC[C@@H](C(N)=O)NC(=O)[C@H](CO)NC(=O)[C@H](C(C)C)NC(=O)[C@H](Cc2ccc(O)cc2)NC(=O)[C@H](C(C)C)NC(=O)[C@H](Cc2ccc(O)cc2)NC(=O)[C@H]([C@@H](C)O)NC1=O,5.11,5.5
–,–,1.15 µM,0.02,2.4 µM,3.39 µM,CC[C@H](C)[C@@H]1NC(=O)[C@H](CCCNC(=N)N)NC(=O)[C@@H](Cc2ccc(O)cc2)NC(=O)CSC[C@@H](C(N)=O)NC(=O)[C@H](Cc2ccc(O)cc2)NC(=O)[C@H](C(C)C)NC(=O)[C@H](CC(N)=O)NC(=O)[C@H](Cc2c[nH]c3ccccc23)NC(=O)[C@H](Cc2c[nH]c3ccccc23)NC(=O)[C@H]([C@@H](C)O)NC(=O)[C@H](Cc2ccc(O)cc2)NC(=O)[C@H](Cc2ccccc2)NC(=O)[C@H](CC(C)C)NC(=O)[C@H](Cc2ccc(O)cc2)NC1=O,5.59,5.61
–,–,0.269 µM,-0.19,1.38 µM,1.78 µM,CC[C@H](C)[C@@H]1NC(=O)[C@@H](Cc2ccc(O)cc2)NC(=O)CSC[C@@H](C(N)=O)NC(=O)[C@H](CCCNC(=N)N)NC(=O)[C@H](Cc2c[nH]c3ccccc23)NC(=O)[C@H](Cc2c[nH]c3ccccc23)NC(=O)[C@H]([C@@H](C)O)NC(=O)[C@H](Cc2ccc(O)cc2)NC(=O)[C@H](Cc2ccc(O)cc2)NC(=O)[C@H](CCCNC(=N)N)NC(=O)[C@H](Cc2ccc(O)cc2)NC(=O)[C@H](C(C)C)NC1=O,5.66,5.47
–,–,0.794 µM,-0.01,2.69 µM,4.07 µM,CC[C@H](C)[C@@H]1NC(=O)[C@H](CCC(N)=O)NC(=O)[C@H](Cc2ccc(O)cc2)NC(=O)[C@H](Cc2ccc(O)cc2)NC(=O)[C@H]([C@@H](C)O)NC(=O)[C@H](CCCCN)NC(=O)[C@H](C(C)C)NC(=O)[C@H](CCCNC(=N)N)NC(=O)[C@H](Cc2ccc(O)cc2)NC(=O)[C@@H](Cc2ccc(O)cc2)NC(=O)CSC[C@@H](C(N)=O)NC(=O)[C@H](CO)NC(=O)[C@H](CC(C)C)NC(=O)[C@H](Cc2ccc(O)cc2)NC(=O)[C@H](C(C)C)NC(=O)[C@H](Cc2ccc(O)cc2)NC(=O)[C@H]([C@@H](C)O)NC1=O,5.52,5.51
